Results as given in ChEMBL document CHEMBL4706772, “Structure-Based Design of A-1293102, a Potent and Selective BCL-X Inhibitor” (ACS Med Chem Lett, 2021).

Key:
[1] = target: Induced myeloid leukemia cell differentiation protein Mcl-1 (Homo sapiens, UniProt Q07820); test: Inhibition of F-Bak binding to GST-tagged MCL1 (unknown origin) measured after 1 hr by TR-FRET assay
[2] = system: MOLT-4; test: Cytotoxicity against human MOLT-4 cells assessed as reduction in cell viability measured after 48 hrs by celltiter-glo assay; type: functional, cell-based; conditions: MOLT-4, 48 h
[3] = system: RS4-11; test: Cytotoxicity against human RS4-11 cells assessed as reduction in cell viability measured after 48 hrs by celltiter-glo assay; type: functional, cell-based; conditions: RS4-11, 48 h
[4] = target: T1, Bcl-2-like protein 1 (Homo sapiens, UniProt Q07817); test: Inhibition of F-Bak binding to GST-tagged BCL-XL (unknown origin) measured after 1 hr by TR-FRET assay
T1 sequence (Q07817 whole entry): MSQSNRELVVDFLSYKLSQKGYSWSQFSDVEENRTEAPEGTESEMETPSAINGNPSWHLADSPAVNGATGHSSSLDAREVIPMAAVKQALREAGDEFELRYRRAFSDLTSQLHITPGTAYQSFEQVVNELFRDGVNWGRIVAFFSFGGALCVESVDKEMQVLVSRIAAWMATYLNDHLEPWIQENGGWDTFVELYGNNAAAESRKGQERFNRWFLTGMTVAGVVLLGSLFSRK

[5] = target: T1, Bcl-2-like protein 1; test: Binding affinity to N-terminal GST-tagged BCL-XL (unknown origin) assessed as residence half-life by SPR analysis
[6] = organism: Homo sapiens; test: Selectivity ratio of Ki for inhibition of F-Bak binding to GST-tagged BCL2 (unknown origin) to Ki for inhibition of F-Bak binding to GST-tagged BCL-XL (unknown origin)
[7] = target: T1, Bcl-2-like protein 1; test: Binding affinity to N-terminal GST-tagged BCL-XL (unknown origin) assessed as equilibrium dissociation constant by SPR analysis
[8] = target: T1, Bcl-2-like protein 1; test: Binding affinity to N-terminal GST-tagged BCL-XL (unknown origin) assessed as dissociation rate constant by SPR analysis
[9] = target: T1, Bcl-2-like protein 1; test: Binding affinity to N-terminal GST-tagged BCL-XL (unknown origin) assessed as association rate constant by SPR analysis
[10] = system: MOLT-4; test: Induction of apoptosis in human MOLT-4 cells assessed as activation of caspase-3/7 measured after 24 hrs by caspase-3/7 fluorescence assay; type: functional, cell-based
How it was run: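 MOLT-4 cells incubated 24 h with a rising concentration series of inhibitor. Read-out was caspase-3 and caspase-7 activation, reported as percentage of caspase-3/-7-positive cells.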

[11] = target: Apoptosis regulator Bcl-2 (Homo sapiens, UniProt P10415); test: Inhibition of F-Bak binding to GST-tagged BCL2 (unknown origin) measured after 1 hr by TR-FRET assay
Sequence of Apoptosis regulator Bcl-2 (P10415 whole entry): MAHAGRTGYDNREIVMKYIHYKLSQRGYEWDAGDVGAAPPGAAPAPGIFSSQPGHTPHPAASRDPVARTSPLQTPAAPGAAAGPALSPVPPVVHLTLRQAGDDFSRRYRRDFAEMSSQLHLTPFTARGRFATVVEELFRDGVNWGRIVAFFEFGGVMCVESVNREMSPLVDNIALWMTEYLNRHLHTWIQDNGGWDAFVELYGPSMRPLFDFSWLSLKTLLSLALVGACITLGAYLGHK

[12] = system: MOLT-4; test: Induction of mitochondrial membrane depolarization in human MOLT-4 cells measured after 24 hrs; type: functional, cell-based
[13] = system: MOLT-4; test: Induction of apoptosis in human MOLT-4 cells assessed as externalization of phosphatidylserine measured after 24 hrs by annexin-V staining based flow cytometry; type: functional, cell-based
How it was run: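 Phosphatidylserine exposure in MOLT-4 cells was scored by annexin V binding after 24 h exposure to increasing inhibitor concentrations. Results are expressed as percent annexin V-positive cells.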

Sequence of Induced myeloid leukemia cell differentiation protein Mcl-1 (Q07820 whole entry): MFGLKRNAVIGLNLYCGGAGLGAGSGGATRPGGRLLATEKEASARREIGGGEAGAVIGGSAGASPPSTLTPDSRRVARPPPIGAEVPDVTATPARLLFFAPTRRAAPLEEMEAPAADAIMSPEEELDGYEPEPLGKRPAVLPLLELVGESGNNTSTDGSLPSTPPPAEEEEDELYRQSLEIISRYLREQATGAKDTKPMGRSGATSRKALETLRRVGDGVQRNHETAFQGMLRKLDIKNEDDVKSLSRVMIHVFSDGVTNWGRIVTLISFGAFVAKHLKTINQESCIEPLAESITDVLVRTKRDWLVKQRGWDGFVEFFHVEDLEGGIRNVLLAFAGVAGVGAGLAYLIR

Structure (SMILES)	Ki [1] [nM]	EC50 [2] [nM]	EC50 [3] [nM]	Ki [4] [nM]	T1/2 [5] [min]	Ratio Ki [6]	Kd [7] [nM]	K [8] [s⁻¹]	K [9]	Activity [10]	Ki [11] [nM]	Activity [12]	Activity [13]
CN(C)CC[C@H](CSc1ccccc1)Nc1ccc(S(=O)(=O)NC(=O)c2csc(N3CCc4cccc(C(=O)Nc5nc6ccccc6s5)c4C3)n2)cc1[N+](=O)[O-]	> 1560	> 5000	> 5000	0.14	1	> 220	0.5	0.0109	2.18 10^7/M/s				
O=C(NS(=O)(=O)c1ccc(N[C@H](CCN2CCOCC2)CSc2ccccc2)c(S(=O)(=O)C(F)(F)F)c1)c1csc(N2CCc3cccc(C(=O)Nc4nc5ccccc5s4)c3C2)n1	> 3900	80	> 5000	0.43	49	> 220	0.4	0.000234	5.88 10^5/M/s	Dose-dependent effect	193	Dose-dependent effect	Dose-dependent effect
